Results taken from ChEMBL document CHEMBL1687733, “Topoisomerase I gene mutations at F270 in the large subunit and N184 in the small subunit contribute to the resistance mechanism of the unicellular parasite Leishmania donovani towards 3,3'-diindolylmethane” (Antimicrob Agents Chemother, 2009).
The source made the active and inactive calls.

How the values were obtained:
Leishmania donovani [1] = assay: Inhibition of recombinant wild type Leishmania donovani AG83 topoisomerase 1b-mediated relaxation of supercoiled pBluescript SK(+) DNA at 10 uM after 30 mins using ethidium bromide staining
How it was run: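 Recombinant L and S subunits (E. coli, Ni-NTA then phosphocellulose) were reconstituted at a 1:1 molar ratio and dialysed 12 h at 4°C in 50 mM K-phosphate pH 7.5. Enzyme (30 fmol) acted on 90 fmol supercoiled pBS SK(+) for 30 min at 37°C, with DIM or 4% DMSO. Products ran on 1% agarose with ethidium bromide (0.5 μg/ml), and the supercoiled band was quantified.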

Leishmania donovani [2] = assay: Antimicrobial activity against wild type Leishmania donovani AG83 assessed as inhibition of parasite growth after 24 hrs by MTT assay; type: functional, organism-based
How it was run: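 WT L. donovani promastigotes were harvested in exponential phase and seeded at 2 × 10^6 cells per well. They were exposed to DIM at 1, 5, 10, 15 and 20 μM, washed in PBS, and given MTT (10 μg/ml) for 4 h. Acidified isopropanol stop was followed by A570. Growth was expressed as % of the OD of untreated WT, from three experiments.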

Leishmania donovani [3] = assay: Antimicrobial activity against wild type Leishmania donovani AG83 transfected with drug-resistant Leishmania donovani LdDR50 topoisomerase 1 F270L, N184S mutant in large subunit assessed as inhibition of parasite growth at 20 uM after 24 hrs by MTT assay; type: functional; settings: AG83, 24 h
How it was run: (§1)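 WT promastigotes transfected by electroporation with mutant large-subunit (pXG-HYG, hygromycin selection) and/or small-subunit (pXG-GFP2+, G418 selection) topoisomerase I genes. Grown with DIM 1–20 μM for 24 h; MTT read-out, growth as % of optical density of untreated WT parasites.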

DNA topoisomerase I [4] = molecular target: DNA topoisomerase I (Leishmania donovani (strain BPK282A1), UniProt E9BRC0, F270L); assay: Binding affinity to recombinant drug-resistant Leishmania donovani LdDR50 topoisomerase 1b large subunit F270L mutant after 24 hrs by equilibrium dialysis method
How it was run: (§2)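 Recombinant His-tagged subunits expressed in E. coli BL21(DE3) pLysS, purified on Ni-NTA then phosphocellulose, reconstituted 1:1. Enzyme 200 μM with DIM 1–20 μM in 20 mM Tris-HCl pH 7.5, 50 mM NaCl, 10 mM MgCl2 for 30 min at 37°C, then dialysed (12–14 kDa cutoff) 24 h at 25°C. Free DIM measured by absorbance (ε 6.6 × 10^4 M−1); KD from saturation plot.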

[5] = Binding affinity to recombinant drug-resistant Leishmania donovani LdDR50 topoisomerase 1b after 24 hrs by equilibrium dialysis method; how it was run: as §2
Leishmania donovani [6] = assay: Inhibition of recombinant Leishmania donovani AG83 topoisomerase 1b-mediated religation of 14-mer/25-mer suicide DNA substrate at 20 uM after […] by PAGE analysis
How it was run: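 For cleavage, the 5′-32P 14-mer/25-mer suicide substrate (5 nM) was incubated with 0.15 μM reconstituted enzyme at 23°C, with or without 20 μM DIM. Complexes were shifted to 30°C for 2 min. A 300-fold excess of 11-mer acceptor was added for 30, 60 and 120 s. Samples were stopped with 1% SDS, trypsinised, and run on a sequencing gel to read the 23-mer religated product.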

[7] = Binding affinity to recombinant drug-resistant Leishmania donovani LdDR50 topoisomerase 1b large subunit F270L, K430N mutant and small subunit N184S mutant after 24 hrs by equilibrium dialysis method; how it was run: as §2
DNA topoisomerase I [8] = molecular target: DNA topoisomerase I (Leishmania donovani (strain BPK282A1), UniProt E9BRC0, F270L/K430N); assay: Binding affinity to recombinant drug-resistant Leishmania donovani LdDR50 topoisomerase 1b large subunit F270L, K430N mutant after 24 hrs by equilibrium dialysis method; how it was run: as §2
Leishmania donovani [9] = assay: Drug uptake in wild type Leishmania donovani AG83 at 20 uM after 30 mins by spectrophotometric analysis; type: ADME, organism-based; settings: in vivo, 0.5 h
How it was run: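 Log-phase promastigotes at 3 × 10^7 cells/ml with 20 μM DIM at 22°C; aliquots at 1, 5, 10, 20 and 30 min washed three times in ice-cold PBS pH 7.4 with 0.01 N HCl, sonicated. Cell-associated DIM quantified by equilibrium dialysis and absorbance at 280 nm; three experiments in duplicate.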

Leishmania donovani [10] = assay: Antimicrobial activity against wild type Leishmania donovani AG83 transfected with drug-resistant Leishmania donovani LdDR50 topoisomerase 1 F270L, K430N mutant in large subunit and N184S mutant in small subunit assessed as inhibition of parasite growth at 20 uM after 24 hrs by MTT assay; type: functional, organism-based; how it was run: as §1
[11] = test system: T1, DNA topoisomerase type IB small subunit (Leishmania donovani (strain BPK282A1)), E9B7X3 [N184S]; assay: Inhibition of recombinant drug-resistant Leishmania donovani LdDR50 topoisomerase 1b small subunit N184S mutant-mediated religation of 14-mer/25-mer suicide DNA substrate at 20 uM […] by PAGE analysis
T1 sequence (whole entry): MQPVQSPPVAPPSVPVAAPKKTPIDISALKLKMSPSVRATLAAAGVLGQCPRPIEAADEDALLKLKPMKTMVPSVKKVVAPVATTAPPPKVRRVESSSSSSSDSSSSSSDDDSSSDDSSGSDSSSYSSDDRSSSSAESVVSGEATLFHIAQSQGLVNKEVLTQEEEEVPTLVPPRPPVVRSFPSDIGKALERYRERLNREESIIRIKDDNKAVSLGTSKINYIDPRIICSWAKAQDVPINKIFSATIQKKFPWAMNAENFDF
How it was run: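 5′-32P-labelled 14-mer annealed to 25-mer suicide substrate (5 nM) cleaved by 0.15 μM reconstituted enzyme at 23°C, ± 20 μM DIM. Complexes moved to 30°C for 2 min; religation started with 300-fold excess 11-mer acceptor for 30, 60, 120 s. Stopped with 1% SDS, trypsin-treated, 23-mer product resolved on sequencing gel.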

Leishmania donovani [12] = assay: Antimicrobial activity against wild type Leishmania donovani AG83 transfected with drug-resistant Leishmania donovani LdDR50 topoisomerase 1 K430N mutant in large subunit and wild type small subunit assessed as inhibition of parasite growth at 20 uM after 24 hrs by MTT assay; type: functional; settings: AG83, 24 h; how it was run: as §1
Leishmania donovani [13] = assay: Inhibition of recombinant drug-resistant Leishmania donovani LdDR50 topoisomerase 1b large subunit F270L mutant and small subunit N184S mutant-mediated relaxation of supercoiled pBluescript SK(+) DNA at up to 50 uM after 30 mins using ethidium bromide staining
How it was run: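 Reconstituted recombinant enzyme (30 fmol) with 90 fmol supercoiled pBluescript SK(+) DNA (3:1 DNA:enzyme), 30 min at 37°C with DIM (1–50 μM for fully mutant enzyme; 10 μM for single-site mutants); 4% DMSO vehicle control. Products on 1% agarose, ethidium bromide (0.5 μg/ml) stained; supercoiled monomer band quantified.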

DNA topoisomerase I (Leishmania donovani (strain BPK282A1), UniProt E9BRC0, F270L), sequence (E9BRC0 whole entry F270L): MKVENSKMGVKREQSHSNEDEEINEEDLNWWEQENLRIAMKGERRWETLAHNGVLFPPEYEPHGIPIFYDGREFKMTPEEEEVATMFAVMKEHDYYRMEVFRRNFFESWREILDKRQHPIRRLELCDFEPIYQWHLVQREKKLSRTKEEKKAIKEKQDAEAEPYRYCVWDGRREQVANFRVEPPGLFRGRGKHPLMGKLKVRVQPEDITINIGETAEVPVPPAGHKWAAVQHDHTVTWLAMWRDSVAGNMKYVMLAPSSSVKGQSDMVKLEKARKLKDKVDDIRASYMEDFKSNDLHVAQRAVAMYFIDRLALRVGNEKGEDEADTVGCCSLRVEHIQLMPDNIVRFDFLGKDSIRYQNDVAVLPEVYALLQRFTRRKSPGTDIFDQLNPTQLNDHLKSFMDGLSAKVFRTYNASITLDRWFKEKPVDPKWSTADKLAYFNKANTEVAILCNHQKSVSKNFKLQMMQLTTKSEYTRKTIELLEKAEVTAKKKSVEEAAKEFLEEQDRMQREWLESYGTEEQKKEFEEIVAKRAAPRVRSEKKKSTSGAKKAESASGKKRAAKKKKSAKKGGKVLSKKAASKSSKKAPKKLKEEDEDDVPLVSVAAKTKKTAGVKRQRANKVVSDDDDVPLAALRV
DNA topoisomerase I (Leishmania donovani (strain BPK282A1), UniProt E9BRC0, F270L/K430N), sequence (E9BRC0 whole entry F270L/K430N): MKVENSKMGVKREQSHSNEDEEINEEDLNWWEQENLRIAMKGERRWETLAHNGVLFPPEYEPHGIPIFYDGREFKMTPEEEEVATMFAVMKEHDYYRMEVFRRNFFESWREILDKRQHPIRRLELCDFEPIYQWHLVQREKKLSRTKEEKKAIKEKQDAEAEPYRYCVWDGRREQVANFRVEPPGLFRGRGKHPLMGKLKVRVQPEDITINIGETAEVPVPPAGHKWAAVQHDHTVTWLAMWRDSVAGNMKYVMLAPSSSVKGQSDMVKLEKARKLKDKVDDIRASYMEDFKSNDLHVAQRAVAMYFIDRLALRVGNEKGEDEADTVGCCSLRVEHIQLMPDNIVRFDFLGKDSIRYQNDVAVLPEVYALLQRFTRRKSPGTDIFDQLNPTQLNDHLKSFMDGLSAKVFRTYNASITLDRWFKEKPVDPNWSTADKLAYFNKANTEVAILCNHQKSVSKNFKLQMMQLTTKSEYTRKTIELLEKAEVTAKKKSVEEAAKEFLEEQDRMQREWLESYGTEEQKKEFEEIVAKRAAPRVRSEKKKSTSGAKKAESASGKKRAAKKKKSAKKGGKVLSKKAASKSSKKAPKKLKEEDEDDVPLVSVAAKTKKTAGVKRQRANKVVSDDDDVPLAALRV

c1ccc2c(Cc3c[nH]c4ccccc34)c[nH]c2c1 [ARUNDINE]
inhibition (Leishmania donovani [1]): Active | inhibition (Leishmania donovani [2]): Dose-dependent effect | IC50 (Leishmania donovani [2]; AG83, 24 h): 1250 nM | inhibition at 20 µM (Leishmania donovani [3]): 31% | Kd (DNA topoisomerase I [4]): 530 µM | Kd [5]: 240 µM | inhibition (Leishmania donovani [6]): Active | Kd [7]: 240 µM | Kd (DNA topoisomerase I [8]): 760 µM | Drug uptake (Leishmania donovani [9]): Active | Activity (Leishmania donovani [10]): inactive | inhibition [11]: Active | inhibition at 20 µM (Leishmania donovani [12]): 94% | inhibition (Leishmania donovani [13]): inactive
